{"source": "ChEMBL document CHEMBL4028909", "about": "“Discovery of an Orally Bioavailable Benzofuran Analogue That Serves as a β-Amyloid Aggregation Inhibitor for the Potential Treatment of Alzheimer's Disease” (J Med Chem, 2018)", "key": {"[1]": {"target": "Amyloid-beta precursor protein (Homo sapiens) (UniProt P05067)", "sequence (P05067 whole entry)": "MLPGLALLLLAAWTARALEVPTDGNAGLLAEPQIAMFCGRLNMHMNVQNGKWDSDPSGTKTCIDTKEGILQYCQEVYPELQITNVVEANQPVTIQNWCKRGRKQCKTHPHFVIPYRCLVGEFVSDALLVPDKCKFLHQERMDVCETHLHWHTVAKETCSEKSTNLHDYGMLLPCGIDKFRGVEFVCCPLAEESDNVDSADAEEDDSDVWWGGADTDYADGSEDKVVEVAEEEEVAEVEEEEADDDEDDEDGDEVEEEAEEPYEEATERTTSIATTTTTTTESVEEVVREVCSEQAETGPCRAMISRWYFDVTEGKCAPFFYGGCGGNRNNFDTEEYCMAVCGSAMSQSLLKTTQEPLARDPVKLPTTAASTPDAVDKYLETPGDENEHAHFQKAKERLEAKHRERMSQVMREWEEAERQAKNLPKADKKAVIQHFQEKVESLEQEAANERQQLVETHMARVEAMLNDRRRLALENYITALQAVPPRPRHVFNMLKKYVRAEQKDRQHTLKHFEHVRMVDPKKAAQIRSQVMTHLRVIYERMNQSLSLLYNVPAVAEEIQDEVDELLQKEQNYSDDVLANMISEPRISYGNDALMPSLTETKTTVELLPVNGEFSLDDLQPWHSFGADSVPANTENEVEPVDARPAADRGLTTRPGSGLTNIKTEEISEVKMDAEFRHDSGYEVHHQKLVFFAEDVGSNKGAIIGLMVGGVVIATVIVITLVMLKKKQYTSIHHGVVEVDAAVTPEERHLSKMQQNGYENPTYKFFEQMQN", "assay": "Inhibition of HFIP-pretreated amyloid beta (1 to 42) (unknown origin) aggregation after 1 hr by transmission electron microscopic method"}, "[2]": {"assay": "Initial concentration in mouse at 3 mg/kg, iv", "type": "ADME, organism-based", "conditions": "in vivo", "outline": "(§1)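 Mice received a single dose of 3 mg/kg i.v. or 3, 10 or 30 mg/kg orally. Plasma concentration-time profiles were analysed for AUC from zero to infinity and to the last measured time (hr*ng/mL), Cmax (ng/mL, C0 after i.v.), Tmax and terminal half-life (hr), and oral bioavailability (%).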"}, "[3]": {"assay": "AUClast in mouse at 3 mg/kg, iv", "type": "ADME, organism-based", "design": "dose 3 mg/kg, time 0 - last, route intravenous", "conditions": "in vivo", "outline": "as §1"}, "[4]": {"assay": "Tmax in mouse at 3 mg/kg, po", "type": "ADME, organism-based", "conditions": "in vivo", "outline": "(§2)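 Mouse pharmacokinetics: single i.v. dose of 3 mg/kg, or oral doses of 3, 10 and 30 mg/kg. Plasma concentration–time curves gave T1/2 (terminal, hr), Tmax (hr), Cmax, AUC and bioavailability (%).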"}, "[5]": {"assay": "AUClast in mouse at 3 mg/kg, po", "type": "ADME, organism-based", "design": "dose 3 mg/kg, time 0 - last, route oral", "conditions": "in vivo", "outline": "as §1"}, "[6]": {"assay": "AUC (infinity) in mouse at 3 mg/kg, po", "type": "ADME, organism-based", "design": "dose 3 mg/kg, time infinity, route oral", "conditions": "in vivo", "outline": "as §1"}, "[7]": {"assay": "Tmax in mouse at 10 mg/kg, po", "type": "ADME, organism-based", "conditions": "in vivo", "outline": "as §2"}, "[8]": {"assay": "Oral bioavailability in mouse at 10 mg/kg", "type": "ADME, organism-based", "conditions": "in vivo", "outline": "as §1"}, "[9]": {"assay": "Terminal half life in mouse at 30 mg/kg, po", "type": "ADME, organism-based", "conditions": "in vivo, read-out: beta t1/2 (converted)", "outline": "as §2"}, "[10]": {"assay": "AUClast in mouse at 30 mg/kg, po", "type": "ADME, organism-based", "design": "dose 30 mg/kg, time 0 - last, route oral", "conditions": "in vivo", "outline": "as §1"}, "[11]": {"assay": "AUC (infinity) in mouse at 30 mg/kg, po", "type": "ADME, organism-based", "design": "dose 30 mg/kg, time infinity, route oral", "conditions": "in vivo", "outline": "as §1"}, "[12]": {"assay": "Clearance in iv dosed rat", "type": "ADME, organism-based", "conditions": "in vivo"}, "[13]": {"assay": "Clearance in iv dosed dog", "type": "ADME, organism-based, Canis lupus familiaris", "conditions": "in vivo"}, "Mus musculus": {"tested_on": "Mus musculus", "assay": "Volume of distribution at steady state in po ICR mouse", "type": "ADME, organism-based", "conditions": "in vivo"}, "[14]": {"assay": "Half life in po dosed monkey", "type": "ADME, organism-based, Macaca mulatta", "conditions": "rhesus monkey, in vivo"}, "[15]": {"assay": "Half life in po ICR mouse", "type": "ADME, organism-based", "conditions": "in vivo"}, "[16]": {"assay": "AUC in po dosed rat", "type": "ADME, organism-based", "conditions": "in vivo"}, "[17]": {"assay": "AUC in po dosed dog", "type": "ADME, organism-based, Canis lupus familiaris", "conditions": "in vivo"}, "[18]": {"assay": "Oral bioavailability in monkey", "type": "ADME, organism-based, Macaca mulatta", "conditions": "rhesus monkey, in vivo"}, "[19]": {"assay": "Ratio of AUC in ICR mouse brain to AUC in ICR mouse plasma at 10 mg/kg, po measured at 3 hrs", "type": "ADME, organism-based", "conditions": "read-out: Ratio AUC", "outline": "(§3)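 ICR mice (n=3) given a single oral dose of 10 mg/kg. Brain and plasma were sampled over nine hours, at 0.333, 1, 3, 6 and 9 h. Kp was calculated as AUC_brain/AUC_plasma.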"}, "[20]": {"assay": "Ratio of AUC in ICR mouse brain to AUC in ICR mouse plasma at 10 mg/kg, po measured at 6 hrs", "type": "ADME, organism-based", "conditions": "read-out: Ratio AUC", "outline": "as §3"}, "Cytochrome P450 2C8": {"target": "T1, Cytochrome P450 2C8 (Homo sapiens, UniProt P10632)", "T1 sequence (P10632 whole entry)": "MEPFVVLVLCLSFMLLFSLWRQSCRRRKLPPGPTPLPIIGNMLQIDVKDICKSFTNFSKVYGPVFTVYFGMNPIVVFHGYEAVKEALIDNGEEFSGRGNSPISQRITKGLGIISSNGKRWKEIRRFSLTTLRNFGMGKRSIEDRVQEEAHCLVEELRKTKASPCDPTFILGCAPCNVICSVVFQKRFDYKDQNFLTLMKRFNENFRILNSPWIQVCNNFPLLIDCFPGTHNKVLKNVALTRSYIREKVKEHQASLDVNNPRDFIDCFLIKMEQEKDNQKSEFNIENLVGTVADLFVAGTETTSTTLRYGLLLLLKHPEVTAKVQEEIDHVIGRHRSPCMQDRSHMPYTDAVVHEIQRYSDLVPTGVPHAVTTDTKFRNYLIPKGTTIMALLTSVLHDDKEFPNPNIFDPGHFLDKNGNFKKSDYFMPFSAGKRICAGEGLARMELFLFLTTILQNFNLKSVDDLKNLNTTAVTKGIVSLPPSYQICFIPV", "assay": "Inhibition of CYP2C8 in human liver microsomes preincubated for 5 mins followed by addition of NADPH generating system measured after 20 mins by LC-MS/MS analysis", "type": "ADME", "outline": "(§4)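 Inhibition of each CYP isozyme (1A2, 2A6, 2C8, 2C9, 2C19, 2D6, 3A4) was measured in human liver microsomes. IC50 values were reported in μM.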"}, "Cytochrome P450 2C19": {"target": "Cytochrome P450 2C19 (Homo sapiens, UniProt P33261)", "sequence (P33261 whole entry)": "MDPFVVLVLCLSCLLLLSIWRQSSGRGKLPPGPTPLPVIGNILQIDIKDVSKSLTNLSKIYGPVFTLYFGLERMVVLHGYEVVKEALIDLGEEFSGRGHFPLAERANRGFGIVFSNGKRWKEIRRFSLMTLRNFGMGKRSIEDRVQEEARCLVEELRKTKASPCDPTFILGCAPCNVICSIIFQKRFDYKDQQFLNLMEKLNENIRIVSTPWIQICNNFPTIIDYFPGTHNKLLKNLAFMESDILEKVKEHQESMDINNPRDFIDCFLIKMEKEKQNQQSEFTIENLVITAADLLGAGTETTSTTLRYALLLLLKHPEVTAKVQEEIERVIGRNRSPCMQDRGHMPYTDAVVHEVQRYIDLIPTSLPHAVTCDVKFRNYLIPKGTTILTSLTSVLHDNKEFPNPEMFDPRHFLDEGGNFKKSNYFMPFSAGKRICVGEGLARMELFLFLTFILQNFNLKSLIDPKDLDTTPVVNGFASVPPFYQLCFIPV", "assay": "Inhibition of CYP2C19 in human liver microsomes preincubated for 5 mins followed by addition of NADPH generating system measured after 20 mins by LC-MS/MS analysis", "type": "ADME", "outline": "as §4"}, "Cytochrome P450 2D6": {"target": "Cytochrome P450 2D6 (Homo sapiens, UniProt P10635)", "sequence (P10635 whole entry)": "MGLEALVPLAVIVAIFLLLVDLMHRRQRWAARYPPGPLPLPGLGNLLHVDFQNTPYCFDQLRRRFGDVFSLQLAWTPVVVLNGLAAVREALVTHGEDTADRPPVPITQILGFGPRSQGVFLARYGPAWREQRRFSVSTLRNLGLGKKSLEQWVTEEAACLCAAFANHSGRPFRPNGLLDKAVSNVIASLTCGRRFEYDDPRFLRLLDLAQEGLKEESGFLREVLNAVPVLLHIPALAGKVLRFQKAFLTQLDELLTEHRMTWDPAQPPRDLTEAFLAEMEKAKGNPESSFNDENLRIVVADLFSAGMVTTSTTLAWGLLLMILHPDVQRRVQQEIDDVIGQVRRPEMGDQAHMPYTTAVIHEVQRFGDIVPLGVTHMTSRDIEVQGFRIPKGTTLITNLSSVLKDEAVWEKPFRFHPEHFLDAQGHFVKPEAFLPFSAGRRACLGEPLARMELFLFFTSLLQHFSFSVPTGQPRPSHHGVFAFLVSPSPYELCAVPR", "assay": "Inhibition of CYP2D6 in human liver microsomes preincubated for 5 mins followed by addition of NADPH generating system measured after 20 mins by LC-MS/MS analysis", "type": "ADME", "outline": "as §4"}, "[21]": {"assay": "Half-life in po dosed ICR mouse", "conditions": "in vivo"}}, "note": "Active and inactive are the calls of the source. No cut-off for these calls is given here."}
{"smiles": "COCCCc1ccc2oc(-c3ccc(OC)c(OC)c3)cc2c1", "values": [{"measurement": "inhibition", "setting": "[1]", "value": "Active"}, {"measurement": "C0", "setting": "[2]", "value": 4.87, "unit": "µg/mL"}, {"measurement": "AUC(0-t)", "setting": "[3]", "value": 1.3, "unit": "µg·h/mL"}, {"measurement": "Tmax", "setting": "[4]", "value": 0.7, "unit": "h"}, {"measurement": "AUC(0-t)", "setting": "[5]", "value": 0.246, "unit": "µg·h/mL"}, {"measurement": "AUC(0-inf)", "setting": "[6]", "value": 0.283, "unit": "µg·h/mL"}, {"measurement": "Tmax", "setting": "[7]", "value": 0.7, "unit": "h"}, {"measurement": "bioavailability", "setting": "[8]", "value": 51.9, "unit": "%"}, {"measurement": "half-life", "setting": "[9]", "value": 3.3, "unit": "h"}, {"measurement": "AUC(0-t)", "setting": "[10]", "value": 10.4, "unit": "µg·h/mL"}, {"measurement": "AUC(0-inf)", "setting": "[11]", "value": 10.5, "unit": "µg·h/mL"}, {"measurement": "clearance", "setting": "[12]", "value": 1.98, "unit": "L/h/kg"}, {"measurement": "clearance", "setting": "[13]", "value": 1.74, "unit": "L/h/kg"}, {"measurement": "Vdss", "setting": "Mus musculus", "value": 2.5, "unit": "L/kg"}, {"measurement": "half-life", "setting": "[14]", "value": 12.9, "unit": "h"}, {"measurement": "half-life", "setting": "[15]", "value": 5.87, "unit": "h"}, {"measurement": "AUC", "setting": "[16]", "value": 4.2, "unit": "µg·h/mL"}, {"measurement": "AUC", "setting": "[17]", "value": 4.19, "unit": "µg·h/mL"}, {"measurement": "bioavailability", "setting": "[18]", "value": 70, "unit": "%"}, {"measurement": "Kp at 3 h", "setting": "[19]", "value": 1.2}, {"measurement": "Kp at 6 h", "setting": "[20]", "value": 1.2}, {"measurement": "IC50", "setting": "Cytochrome P450 2C8", "value": 31.4, "unit": "µM"}, {"measurement": "IC50", "setting": "Cytochrome P450 2C19", "value": "> 50", "unit": "µM"}, {"measurement": "IC50", "setting": "Cytochrome P450 2D6", "value": "> 50", "unit": "µM"}, {"measurement": "t1/2", "setting": "[21]", "value": 5.87, "unit": "h"}]}
